Results reported in ChEMBL document CHEMBL1133861, “A novel class of highly potent, selective, and non-peptidic inhibitor of Ras farnesyltransferase (FTase)” (Bioorg Med Chem Lett, 2001).

How the values were obtained:
[1] = molecular target: T1, Protein farnesyltransferase (Homo sapiens, UniProt P49354+P49356); assay: Inhibition of farnesyltransferase activity against H-Ras; assay type: protein-complex assay
Outline: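 FTase (16.6 nM) incubated 30 min at 37 °C with H-Ras substrate, [3H]farnesyl pyrophosphate and serially diluted compound. Buffer: 50 mM HEPES pH 7.4, KCl, MgCl2, ZnCl2, 0.5% N-octylglucoside, 10 mM DTT. Reactions quenched with 10% HCl in ethanol. Farnesylated Ras captured on glass-fiber filters and scintillation counted. IC50 is the concentration halving [3H]FPP incorporation; mean of three experiments.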

[2] = molecular target: T1, Protein farnesyltransferase; assay: Inhibition of farnesyltransferase activity against K-Ras; assay type: protein-complex assay
Outline: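 K-Ras used as acceptor substrate with FTase (16.6 nM) and [3H]FPP plus serially diluted inhibitor, 30 min at 37 °C, in HEPES pH 7.4 buffer with Mg2+, Zn2+, KCl, octylglucoside and DTT. Stopped with acidic ethanol, then filter binding and scintillation counting of labeled K-Ras. IC50 is 50% reduction of [3H]FPP transfer; mean of three determinations.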

[3] = molecular target: Geranylgeranyl transferase type I (Homo sapiens, UniProt P49354+P53609); assay: Inhibition of Geranylgeranyl transferase type I; assay type: protein-complex assay
HCT-116 [4] = assay: Percent inhibition of tumor growth relative to control tumors in tumor xenograft nude mice against HCT116 at a dose of 60 mg/kg, bid on day 21;p<0.001; assay type: functional, Homo sapiens; conditions: Mus musculus, HCT-116, 504 h
Outline: (§1)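 Female athymic BALB/c nu/nu mice, 5–7 weeks old, acclimated ≥1 week, inoculated s.c. intrascapularly with 10^7 tumor cells. Tumour volume measured in three dimensions every three days as 1/6·π·L·W·H. At ~100 mm3 mice randomised, 8 per group (Day 0). Dosing by gastric gavage twice daily from Day 1 for 21 days; vehicle 0.9% saline. Ulcerated tumours excluded; Student's t-test.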

A549 = assay: Inhibition of anchorage independent growth of human tumor cell line A549 K-ras-transformed in soft agar; assay type: functional
Outline: (§2)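 Cells adapted 2–3 days in DMEM + 10% FBS after thawing. Bottom layer 0.5% agar with DMEM/FBS and compound; top layer 0.33% agar with compound, cells at 2–5×10^3 cells/mL. Colonies counted by microscope after two weeks in humidified CO2 incubator. GI50 from plot of % colony growth versus log10 concentration for each cell line.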

HT-29 = assay: Inhibition of anchorage independent growth of human tumor cell line HT-29 K-ras-transformed in soft agar; assay type: functional; outline: as §2
EJ [5] = assay: Percent inhibition of tumor growth relative to control tumors in tumor xenograft nude mice against EJ at a dose of 20 mg/kg, bid on day 15;p<0.001; assay type: functional, Homo sapiens; conditions: Mus musculus, 360 h; outline: as §1
EJ [6] = assay: Inhibition of anchorage independent growth of human tumor cell line EJ H-ras-transformed in soft agar; assay type: functional; outline: as §2
HCT-116 [7] = assay: Percent inhibition of tumor growth relative to control tumors in tumor xenograft nude mice against HCT116 at a dose of 40 mg/kg, bid on day 21;p<0.001.; assay type: functional, Homo sapiens; conditions: Mus musculus, HCT-116, 504 h; outline: as §1
HCT-116 [8] = assay: Inhibition of anchorage independent growth of human tumor cell line HCT116 K-ras-transformed in soft agar; assay type: functional; outline: as §2
T-24 = assay: Inhibition of anchorage independent growth of human tumor cell line T24 H-ras-transformed in soft agar; assay type: functional; outline: as §2
EJ [9] = assay: Percent inhibition of tumor growth relative to control tumors in tumor xenograft nude mice (with p<0.001 compared to control) against EJ at a dose of 60 mg/kg, bid on day 15;Regression.; assay type: functional, organism-based; design: dose 60 mg/kg; conditions: Homo sapiens; outline: as §1
EJ [10] = assay: Percent inhibition of tumor growth relative to control tumors in tumor xenograft nude mice (with p<0.001 compared to control) against EJ at a dose of 40 mg/kg, bid on day 15;Regression.; assay type: functional, organism-based; design: dose 40 mg/kg; conditions: Homo sapiens; outline: as §1

What does the source list for O=C(c1cn(Cc2cncn2Cc2ccccc2)cc1-c1cccc2ccccc12)N1CCOCC1?
IC50 [1]: 1.5 nM; IC50 [2]: 2.1 nM

What does the source list for Cn1cncc1Cn1cc(C(=O)N2CCOCC2)c(-c2cccc3ccccc23)c1?
IC50 [1]: 3 nM; IC50 [3]: > 100 µM; IC50 [2]: 100 nM

For COCCN(C)C(=O)c1cn(Cc2cncn2Cc2ccc3c(c2)OCO3)cc1-c1cccc2ccccc12, which IC50 [3] is on record?
The IC50 was 10 µM.

For O=C(c1cn(Cc2c[nH]cn2)cc1-c1cccc2ccccc12)N1CCOCC1, which IC50 [2] is on record?
Its IC50 is 1830 nM.

Which inhibition in vivo at 60 mg/kg (HCT-116 [4]) does the source give for CN1CCN(C(=O)c2cn(Cc3cncn3Cc3ccc4c(c3)OCO4)cc2-c2cccc3ccccc23)CC1 [listing 1 of 3 here] here?
Its inhibition in vivo at 60 mg/kg is 55%.

What about the GI50 (A549) of the same molecule?
Its GI50 is 1.2 nM.

And the GI50 (HT-29)?
Its GI50 is 4.5 nM.

What about the inhibition in vivo at 20 mg/kg (EJ [5]) of the same molecule?
Its inhibition in vivo at 20 mg/kg is 78%.

And the GI50 (EJ [6])?
The GI50 was 0.56 nM.

And the inhibition in vivo at 40 mg/kg (HCT-116 [7])?
The inhibition in vivo at 40 mg/kg was 43%.

And the GI50 (HCT-116 [8])?
Its GI50 is 17.6 nM.

What about the GI50 (T-24) of the same molecule?
Its GI50 is 0.45 nM.

For CCOC(=O)c1cn(Cc2c[nH]cn2)cc1-c1cccc2ccccc12, which IC50 [1] is on record?
The IC50 was 500 nM.

CN1CCN(C(=O)c2cn(Cc3cncn3Cc3ccc4c(c3)OCO4)cc2-c2cccc3ccccc23)CC1 [listing 2 of 3 here] was tested. Which inhibition (EJ [9]) did it give?
The inhibition was “Regression”.

What about the inhibition (EJ [10]) of the same molecule?
Its inhibition is “Regression”.

Which results are given for CN1CCN(C(=O)c2cn(Cc3cncn3Cc3ccc4c(c3)OCO4)cc2-c2cccc3ccccc23)CC1 [listing 3 of 3 here]?
IC50 [1]: 0.9 nM; IC50 [3]: 16 µM

O=C(c1cn(Cc2cnc[nH]2)cc1-c1ccccc1)N1CCOCC1 was tested. Which IC50 [1] did it give?
The IC50 was 2000 nM.

Which results are given for O=C(c1cn(Cc2cncn2Cc2ccc3c(c2)OCO3)cc1-c1cccc2ccccc12)N1CCOCC1?
IC50 [1]: 0.9 nM; IC50 [3]: 12 µM
